In ChEMBL document CHEMBL4118216, “Adamantyl thioureas as soluble epoxide hydrolase inhibitors” (Bioorg Med Chem Lett, 2018):
In brackets after ≈: the same amount, converted by molar mass.

Experiments:
[1] = Aqueous solubility of the compound in 0.1 M sodium phosphate buffer at pH 7.4; type: physicochemical
Summary of the method: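 Solubility determined in 0.1 M sodium phosphate buffer, pH 7.4, with 1% DMSO present.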

[2] = target: T1, Bifunctional epoxide hydrolase 2 (Homo sapiens, UniProt P34913); experiment: Inhibition of recombinant human sEH expressed in baculovirus expression system using CMNPC as substrate preincubated for 5 mins followed by substrate addition measured for 10 mins by fluorescent based assay
T1 sequence (P34913 whole entry): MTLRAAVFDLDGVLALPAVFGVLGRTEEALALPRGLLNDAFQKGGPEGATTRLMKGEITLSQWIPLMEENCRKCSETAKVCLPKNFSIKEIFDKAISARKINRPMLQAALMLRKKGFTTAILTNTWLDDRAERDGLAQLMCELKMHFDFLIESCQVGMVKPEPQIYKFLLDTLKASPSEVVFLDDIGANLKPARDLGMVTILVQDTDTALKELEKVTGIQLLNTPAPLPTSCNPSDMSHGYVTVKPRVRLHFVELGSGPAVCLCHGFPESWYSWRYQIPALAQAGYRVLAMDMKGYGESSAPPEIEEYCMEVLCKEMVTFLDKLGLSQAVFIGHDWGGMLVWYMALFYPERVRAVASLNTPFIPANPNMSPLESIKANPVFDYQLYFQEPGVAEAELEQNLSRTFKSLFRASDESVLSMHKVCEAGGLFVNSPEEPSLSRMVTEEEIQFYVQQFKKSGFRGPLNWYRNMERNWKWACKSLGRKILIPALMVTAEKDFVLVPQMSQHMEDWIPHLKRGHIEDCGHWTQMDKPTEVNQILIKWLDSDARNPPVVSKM
Summary of the method: (§1)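 Kinetic fluorescent assay giving IC50 values; each value is the mean of three separate experiments.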

[3] = target: T2, Bifunctional epoxide hydrolase 2 (Mus musculus, UniProt P34914); experiment: Inhibition of recombinant mouse sEH expressed in baculovirus expression system using CMNPC as substrate preincubated for 5 mins followed by substrate addition measured for 10 mins by fluorescent based assay; summary of the method: as §1
T2 sequence (P34914 whole entry): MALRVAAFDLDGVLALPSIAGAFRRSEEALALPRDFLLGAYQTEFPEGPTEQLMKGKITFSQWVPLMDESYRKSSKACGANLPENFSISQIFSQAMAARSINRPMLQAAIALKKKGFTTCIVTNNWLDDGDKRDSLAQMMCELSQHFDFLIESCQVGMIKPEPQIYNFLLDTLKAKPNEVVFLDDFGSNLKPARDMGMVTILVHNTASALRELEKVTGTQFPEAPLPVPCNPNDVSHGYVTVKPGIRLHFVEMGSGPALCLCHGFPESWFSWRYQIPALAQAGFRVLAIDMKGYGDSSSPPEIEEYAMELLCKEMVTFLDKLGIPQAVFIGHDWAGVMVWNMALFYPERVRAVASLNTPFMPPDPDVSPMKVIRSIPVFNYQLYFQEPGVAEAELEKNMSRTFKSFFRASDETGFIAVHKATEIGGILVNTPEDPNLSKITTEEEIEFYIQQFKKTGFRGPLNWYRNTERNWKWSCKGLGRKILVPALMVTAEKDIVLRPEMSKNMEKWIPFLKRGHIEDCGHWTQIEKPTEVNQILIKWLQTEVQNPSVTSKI

[4] = target: T3, Bifunctional epoxide hydrolase 2 (Rattus norvegicus, UniProt P80299); experiment: Inhibition of rat sEH using CMNPC as substrate preincubated for 5 mins followed by substrate addition measured for 10 mins by fluorescent based assay; summary of the method: as §1
T3 sequence (P80299 whole entry): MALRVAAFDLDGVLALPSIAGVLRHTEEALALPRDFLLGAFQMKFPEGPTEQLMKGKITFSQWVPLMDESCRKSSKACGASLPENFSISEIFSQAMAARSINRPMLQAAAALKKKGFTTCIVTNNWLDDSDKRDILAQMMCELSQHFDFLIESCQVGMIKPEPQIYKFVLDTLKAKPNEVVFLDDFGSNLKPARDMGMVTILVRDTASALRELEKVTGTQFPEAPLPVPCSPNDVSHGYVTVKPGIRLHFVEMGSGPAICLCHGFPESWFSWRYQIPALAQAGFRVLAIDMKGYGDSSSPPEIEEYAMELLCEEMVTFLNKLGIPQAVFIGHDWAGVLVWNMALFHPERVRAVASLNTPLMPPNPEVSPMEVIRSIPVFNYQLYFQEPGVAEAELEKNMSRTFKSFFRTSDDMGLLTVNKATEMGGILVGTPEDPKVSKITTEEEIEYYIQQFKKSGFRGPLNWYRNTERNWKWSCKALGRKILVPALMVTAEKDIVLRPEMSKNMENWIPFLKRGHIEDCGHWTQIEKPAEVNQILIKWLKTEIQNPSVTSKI

| Compound | solubility [1] [µM] | IC50 [2] [nM] | IC50 [3] [nM] | IC50 [4] [nM] |
| --- | --- | --- | --- | --- |
| S=C(NC12CC3CC(CC(C3)C1)C2)NC12CC3CC(CC(C3)C1)C2 | 30 to 40 (≈ 10.3 to 13.8 µg/mL) | 11.2 |  |  |
| S=C(NCCc1ccccc1)NCCC12CC3CC(CC(C3)C1)C2 | 60 to 80 (≈ 20.6 to 27.4 µg/mL) | 52 |  |  |
| CC(NC(=S)NCCCCNC(=S)NC(C)C12CC3CC(CC(C3)C1)C2)C12CC3CC(CC(C3)C1)C2 (configuration not stated) | 120 to 130 (≈ 63.7 to 69 µg/mL) |  |  |  |
| CC12CC3CC(C)(C1)CC(NC(=S)NCCc1ccccc1)(C3)C2 | 8 to 12 (≈ 2.74 to 4.11 µg/mL) | 216 |  |  |
| CC(NC(=S)Nc1ccc(C23CC4CC(CC(C4)C2)C3)cc1)C12CC3CC(CC(C3)C1)C2 (configuration not stated) | 10 to 15 (≈ 4.49 to 6.73 µg/mL) | 57400 |  |  |
| S=C(NCCC12CC3CC(CC(C3)C1)C2)Nc1ccc(C23CC4CC(CC(C4)C2)C3)cc1 | 100 to 120 (≈ 44.9 to 53.8 µg/mL) | 5330 |  |  |
| S=C(NCCC12CC3CC(CC(C3)C1)C2)NC1C2CC3CC(C2)CC1C3 (configuration not stated) | 125 to 150 (≈ 46.6 to 55.9 µg/mL) | 259 |  |  |
| S=C(NCC12CC3CC(CC(C3)C1)C2)NC12CC3CC(CC(C3)C1)C2 | 70 to 80 (≈ 25.1 to 28.7 µg/mL) | 20.8 |  |  |
| S=C(NCCCCCCNC(=S)NC12CC3CC(CC(C3)C1)C2)NC12CC3CC(CC(C3)C1)C2 | 70 to 80 (≈ 35.2 to 40.2 µg/mL) | 7.7 | 50.6 | 61.6 |
| Fc1cccc(NC(=S)NCC23CC4CC(CC(C4)C2)C3)c1 | 30 to 40 (≈ 9.55 to 12.7 µg/mL) | 281 |  |  |
| S=C(NCCCCCCCNC(=S)NC12CC3CC(CC(C3)C1)C2)NC12CC3CC(CC(C3)C1)C2 | 70 to 80 (≈ 36.2 to 41.3 µg/mL) | 7.2 | 47.3 | 35.3 |
| CC(NC(=S)Nc1ccc(F)cc1)C12CC3CC(CC(C3)C1)C2 (configuration not stated) | 75 to 100 (≈ 24.9 to 33.2 µg/mL) | 1080 |  |  |
| CC(NC(=S)Nc1ccccc1)C12CC3CC(CC(C3)C1)C2 (configuration not stated) |  | 2590 |  |  |
| CC12CC3CC(C)(C1)CC(NC(=S)Nc1ccccc1)(C3)C2 | 40 to 60 (≈ 12.6 to 18.9 µg/mL) | 1220 |  |  |
| CC(NC(=S)NCCCCCCCCNC(=S)NC(C)C12CC3CC(CC(C3)C1)C2)C12CC3CC(CC(C3)C1)C2 (configuration not stated) | 120 to 130 (≈ 70.4 to 76.3 µg/mL) |  |  |  |
| CC(NC(=S)NCCc1ccccc1)C12CC3CC(CC(C3)C1)C2 (configuration not stated) | 20 to 30 (≈ 6.85 to 10.3 µg/mL) | 345 |  |  |
| CC12CC3CC(C)(C1)CC(NC(=S)Nc1ccc(C45CC6CC(CC(C6)C4)C5)cc1)(C3)C2 | 70 to 80 (≈ 31.4 to 35.9 µg/mL) | 2480 |  |  |
| S=C(NCC12CC3CC(CC(C3)C1)C2)Nc1ccc(C23CC4CC(CC(C4)C2)C3)cc1 | 65 to 75 (≈ 28.3 to 32.6 µg/mL) | 5900 |  |  |
| CC(NC(=S)NC1C2CC3CC(C2)CC1C3)C12CC3CC(CC(C3)C1)C2 (configuration not stated) | 30 to 40 (≈ 11.2 to 14.9 µg/mL) | 7780 |  |  |
| CC12CC3CC(C)(C1)CC(NC(=S)NCc1ccccc1)(C3)C2 | 10 to 15 (≈ 3.29 to 4.93 µg/mL) | 58 |  |  |
| S=C(NC1C2CC3CC(C2)CC1C3)NC1C2CC3CC(C2)CC1C3 (configuration not stated) | 50 to 60 (≈ 17.2 to 20.7 µg/mL) | 131 |  |  |
| S=C(Nc1ccc(C23CC4CC(CC(C4)C2)C3)cc1)NC1C2CC3CC(C2)CC1C3 (configuration not stated) | 175 to 200 (≈ 73.6 to 84.1 µg/mL) | 5940 |  |  |
| CC(NC(=S)NC12CC3CC(CC(C3)C1)C2)C12CC3CC(CC(C3)C1)C2 (configuration not stated) |  | 60.3 |  |  |
| Fc1cccc(NC(=S)NCCC23CC4CC(CC(C4)C2)C3)c1 | 80 to 90 (≈ 26.6 to 29.9 µg/mL) | 160 |  |  |
| CC12CC3CC(C)(C1)CC(NC(=S)Nc1cccc(F)c1)(C3)C2 | 50 to 60 (≈ 16.6 to 19.9 µg/mL) | 58 |  |  |
| S=C(NCCCCCCCCNC(=S)NC12CC3CC(CC(C3)C1)C2)NC12CC3CC(CC(C3)C1)C2 | 40 to 50 (≈ 21.2 to 26.5 µg/mL) | 9.8 | 1170 | 374 |
| Fc1ccc(NC(=S)NCCC23CC4CC(CC(C4)C2)C3)cc1 | 125 to 150 (≈ 41.6 to 49.9 µg/mL) | 148 |  |  |
| CCC(CC12CC3CC(CC(C3)C1)C2)NC(=S)Nc1ccccc1 (configuration not stated) |  | 50200 |  |  |
